MrgX1 PAM: human MrgX1 positive allosteric modulation, primary screen. B-score at 10 µM. hit rate 0.63% among 310,000. MrgX1-HEK293, Fluo-4 calcium flux, FDSS; active compounds read high. Q96LB2;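 active = plate-corrected calcium response at least 3 library SD above typical, normal starting fluorescence, not activating the receptor alone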;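 also: compound read alongside a low EC10 to EC30 dose of BAM8-22 agonist; peak minus trough fluorescence over baseline measured at the second addition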
MrgX1 antagonist: antagonists of human MrgX1 receptor; B-score at 10 µM; hit rate 1.3% among 310,000; MRGX1-HEK293 calcium flux, Fluo-4, BAM8-22 antagonism; active compounds read low; AID 588676;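 active = calcium-response B-score plate-corrected more than 3 library SD below zero, starting fluorescence within 5 deviations, no agonist response on first addition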;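 also: peak minus trough fluorescence over baseline after final BAM8-22 challenge near maximal dose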
MrgX1 agonist: human MrgX1 receptor agonism, primary screen. B-score at 10 µM. hit rate 0.44% among 310,000. AID 588627. MrgX1-HEK293 cells, Fluo-4 calcium fluorescence, agonist mode; active compounds read high;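 active = calcium response B-score plate-corrected fluorescence ratio at least 3 library SD, with starting fluorescence B-score inside 5 SD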
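Test system: HEK293 cells stably expressing human MrgX1 receptor; amount: 15,000 cells per well; doses: compound delivered in addition one of three; times: overnight plating before 1 h dye loading; detection: Fluo-4 NW calcium-flux fluorescence, kinetic read; read-out basis: B-scored fluorescence response ratio; controls: positive and negative controls per plate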
RGS4 act: RGS4 potentiation or activation; HEK293 M3R/inducible RGS4, carbachol calcium flux Fluo4; active compounds read low; B-score at 10 µM; hit rate 0.92% among 310,000; AID 463111;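 active = B-score of the integrated calcium signal more than 4 SD below the library mean, with starting fluorescence not abnormally high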;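 also: negative B-score means reduced calcium response which marks RGS4 activation or potentiation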
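Material: M3R-expressing HEK293 line, RGS4 induced by doxycycline | Schedule: Overnight RGS4 induction, 30 min dye load 37 °C, 20 min compound RT | Measured by: Fluo4 fluorescence kinetic imaging of calcium | Read-out: Integrated calcium ratio converted to B score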
RGS4 block: inhibitors of human RGS4; hit rate 0.45% among 310,000; P49798; B-score at 10 µM; HEK293 M3R/RGS4 inducible, Fluo-4 calcium flux; active compounds read high; triggered by carbachol at its EC20;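 active = B-score, a plate-corrected calcium signal, over three deviations above library mean, with baseline fluorescence within five deviations of library mean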;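 also: RGS4 expression induced by doxycycline in cells with stable M3 receptor; B-score is computed from the integrated fluorescence ratio over baseline after carbachol; higher B-score means a larger calcium signal and so more RGS4 inhibition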
Target sequence (P49798 whole entry, looked up): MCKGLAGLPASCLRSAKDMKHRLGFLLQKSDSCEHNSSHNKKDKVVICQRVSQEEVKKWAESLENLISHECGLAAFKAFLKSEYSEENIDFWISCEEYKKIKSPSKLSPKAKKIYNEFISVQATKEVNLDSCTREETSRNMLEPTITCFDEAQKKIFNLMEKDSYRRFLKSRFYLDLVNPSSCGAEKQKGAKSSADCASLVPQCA
RGS4 inh valid: validation of RGS4 inhibitors; shares compounds with RGS4 block; HEK293 M3R/RGS4, carbachol calcium Fluo-4 fluorescence; carbachol added at its EC20; 0 = buffer wells, 100 = carbachol control; calcium response, % at 10 µM; hit rate 65% among 1,700;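 active = duplicate-averaged calcium response above the buffer-only control mean plus 5 SD of those controls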;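 also: integrated fluorescence ratio F max minus min over baseline F0; higher response in RGS4-induced cells means RGS4 inhibition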
RGS4 uninduced: counter-screen for RGS4 inhibitors: effect in non-induced cells; HEK293 M3R non-induced, carbachol calcium Fluo-4; submaximal (EC20) carbachol stimulus; buffer wells 0%, carbachol control wells 100%; shares compounds with RGS4 block; activity (percent), % at 10 µM; hit rate 20% among 1,900; call rule not given here;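 also: RGS4 induction absent so cells express M3R without RGS4; higher means more calcium signal and flags a non-specific hit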
RGS4 inh ctr2: signal in non-induced cells without carbachol, RGS4 inhibitor counter-screen; calcium response (agonist-mode artifact), % at 10 µM; shares compounds with RGS4 block; hit rate 22% among 1,900; HEK293 M3R/RGS4 non-induced, Fluo-4 calcium, no carbachol; normalised: buffer wells 0%, carbachol wells 100%;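 active = duplicate-averaged calcium rise in uninduced cells above buffer wells' mean plus 5 SD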
An asterisk follows results filed as active; i = inactive; · = no result given. An excerpt weighted towards active compounds, which were near 3.5% of everything screened.

SMILES	MrgX1 PAM	MrgX1 antagonist	MrgX1 agonist	RGS4 act	RGS4 block	RGS4 inh valid	RGS4 uninduced	RGS4 inh ctr2
Cc1cc(SCC(=O)c2ccc3c(c2)OCO3)nc2ccccc12	i	i	i	i	i	·	·	·
S=C1NC[C@H](Cc2ccccc2)N1CCCCC1CCCCC1	i	i	i	i	i	i	i	i
CCOC(=O)[C@@H]1[C@H]2COc3cc(OC)ccc3[C@H]2N2C(=O)N(c3cccc(Cl)c3)C(=O)[C@]12C	i	i	i	i	i	i	i	i
COC(=O)CCC(=O)NNC(=O)c1ccc([N+](=O)[O-])cc1	i	i	i	i	i	·	·	·
COc1ccc(NC(=O)/C(Cl)=C(/Cl)S(=O)Cc2ccccc2)cn1 (centres undefined)	i	i	i	i	27*	46%*	i	i
Cc1ccc(-c2[nH]nc(N)c2N=Nc2ccccc2C)cc1	i	i	i	i	10*	i	i	i
CC(=O)Nc1ccc(NC(=O)COC(=O)/C(=C/c2ccccc2)n2nnnc2C)cc1	i	i	i	i	6.4*	18%*	i	i
O=C(/C=C/c1ccccn1)c1cc(Br)ccc1O	i	i	i	i	7*	12%*	36%*	i
Cc1cc(C)c(-c2csc(NC(=O)C3=COCCO3)n2)cc1C	i	i	i	i	i	·	i	i
O=C(CN1C(=O)NC2(CCc3ccccc32)C1=O)c1c[nH]c2ccccc12 (centres undefined)	i	i	i	i	i	·	·	·
Cc1cccc2sc(NNC(=O)c3ccc(S(=O)(=O)N4CCCC(C)C4)cc3)nc12 (centres undefined)	i	i	i	i	i	i	i	i
COc1ccccc1Cn1c(=S)[nH]c2cc(C(=O)NCC(OC)OC)ccc2c1=O	i	i	i	i	i	·	·	·
O=C(CCN1CCN(C(=O)c2ccccc2)CC1)c1ccc(Br)cc1	i	i	i	i	6*	i	i	10%*
COc1ccc(NC(=O)C/C(C)=N/NC(=O)COc2ccc(OC)cc2)cc1	i	i	i	i	i	·	·	·
CCOC(=O)c1nn(-c2ccc(Cl)cc2)c(=O)c(C#N)c1C	i	i	i	i	i	·	·	·
CC1=C(CO)C(=O)OC([C@@H](C)C2CC[C@H]3C4C[C@H]5O[C@]56[C@@H](O)C=CC(=O)[C@]6(C)C4CC[C@]23C)C1 (some centres undefined)	i	i	i	i	13*	32%*	i	i
COc1cc(/C=C/C(=O)OCC(=O)Nc2oc(C)c3c(C)n[nH]c(=O)c23)ccc1OC(F)F	i	i	i	i	i	·	·	·
O=C(CNC(c1ccccc1)c1ccccc1)Nc1c(F)cccc1F	i	i	i	i	i	·	·	·
COc1ccc(C(C[N+](=O)[O-])c2c(C)[nH]n(-c3ccccc3)c2=O)cc1 (centres undefined)	i	i	40*	i	28*	54%*	84%*	21%*
NC(=O)N/N=C/c1ccc(-n2nncc2-c2ccc(Cl)cc2)cc1	i	i	i	i	6.2*	20%*	41%*	i
Cc1[nH]n(-c2c(Cl)cc(Cl)cc2Cl)c(=O)c1C=Nc1ccc(S(=O)(=O)N2CCOCC2)cc1	i	i	i	i	i	i	i	i
C=CCSc1nc2ccccc2n1C(=O)/C=C/c1cc(OC)c(OC)c(OC)c1	i	i	i	i	i	·	·	·
CC1(C)CC(NC(=O)c2coc(=O)c(Br)c2)CC(C)(C)N1	i	i	i	i	4.7*	17%*	i	i
Cc1cc(NC(=O)CSc2nnc(-c3ccco3)n2Cc2ccco2)no1	i	i	i	i	i	·	·	·
